The values below come from ChEMBL document CHEMBL3745596, “Chlorophenoxy aminoalkyl derivatives as histamine H(3)R ligands and antiseizure agents” (Bioorg Med Chem, 2016).

SMILES strings stand for the structures. Activity calls are given as the source filed them.

In data set [1] the test system is Mus musculus. The experiment in a line: Anticonvulsant activity in CF1 albino mouse assessed as protection against maximal electroshock-induced seizure at 100 mg/kg, ip after 0.5 hrs. The format is functional, organism-based. A digest of the protocol: (§1)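 Male CF-1 mice dosed ip as suspension in 0.5% methylcellulose. Corneal electrodes deliver 60 Hz alternating current, 50 mA for […], after a drop of 0.5% tetracaine HCl in 0.9% NaCl per eye. Protection means abolition of hindlimb tonic extension; scored as protected/tested, or ED50 with 95% confidence interval.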

Data set [2] deals with Mus musculus. In words: Neurotoxicity in CF1 albino mouse at 30 mg/kg, ip after 4 hrs by rotarod test. The format is toxicity, organism-based. Particulars: in vivo. The procedure, abridged:
(§2)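 Rotarod neurotoxicity in male albino CF-1 mice dosed ip with compound suspended in 0.5% methylcellulose. Animal placed on a 1 inch diameter knurled plastic rod rotating at 6 rpm. Neurotoxicity scored when the animal falls off three times within 1 min. Readout is number of animals toxic/number tested at the stated time after dosing. TD50 with 95% confidence interval from the quantitative study.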

The next data set concerns Rattus norvegicus. The experiment in a line: Anticonvulsant activity in Sprague-Dawley rat assessed as protection against maximal electroshock-induced seizure at 30 mg/kg, po. Format: functional.
Data set [3] is described as follows: Antiproliferative activity against human IMR32 cells assessed as cell viability after 48 hrs by formazan EZ4U dye based assay. Particulars: IMR-32, 48 h. The procedure, abridged: (§3)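 HEK-293 (1.5 × 10⁴/well) or IMR-32 (2 × 10⁴/well) cells in DMEM with 10% FBS, 37 °C, 5% CO₂, grown 24 h to about 60% confluence; compounds 0.01–250 µM final, DMSO at most 1%, 48 h.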

Data set [4] has as its system Mus musculus. In words: Anticonvulsant activity in CF1 albino mouse assessed as protection against maximal electroshock-induced seizure at 10 mg/kg, ip after 0.5 hrs. The format is functional, organism-based. A digest of the protocol:
as §1

Data set [5] deals with Mus musculus. In words: Anticonvulsant activity in CF1 albino mouse assessed as protection against maximal electroshock-induced seizure at 3 mg/kg, ip after 0.5 hrs. Format: functional, organism-based. A digest of the protocol: as §1
Data set [6] concerns the target T1, Histamine H3 receptor (Homo sapiens, UniProt Q9Y5N1). In words: Antagonist activity at human recombinant histamine H3 receptor expressed in HEK293 cells assessed as inhibition of forskolin/(R)(-)-alpha-methylhistamine-induced cAMP accumulation after 1 hr by TR-FRET immunoassay. Format: functional, cell-based. A digest of the protocol: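 HEK293 cells stably expressing hH3R, stimulated 30 min at room temperature with (R)(-)-α-methylhistamine (15 nM), forskolin and antagonist (0.1 nM–10 µM range) added together. cAMP read by TR-FRET (Eu-cAMP tracer, ULight anti-cAMP antibody, 1 h), converted via cAMP standard curve to % maximal response. Sigmoidal dose–response fit; mean of three experiments, each in triplicate.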

Data set [7] concerns Mus musculus. The experiment in a line: Anticonvulsant activity in CF1 albino mouse assessed as protection against maximal electroshock-induced seizure at 30 mg/kg, ip after 4 hrs. The format is functional, organism-based. The procedure, abridged: as §1
Another data set has as its target Cytochrome P450 3A4 (Homo sapiens, UniProt P08684). The experiment in a line: Inhibition of CYP3A4 (unknown origin) up to 10 uM. Format: ADME.
The subject of data set [8] is Mus musculus. In words: Neurotoxicity in CF1 albino mouse at 100 mg/kg, ip after 4 hrs by rotarod test. The format is toxicity, organism-based. Particulars: in vivo. A digest of the protocol: as §2
Data set [9] concerns Mus musculus. The experiment in a line: Neurotoxicity in CF1 albino mouse at 3 mg/kg, ip after 0.5 hrs by rotarod test. The format is toxicity, organism-based. Particulars: in vivo. The procedure, abridged:
as §2

In data set [10] the test system is Mus musculus. In words: Neurotoxicity in CF1 albino mouse assessed as death at 300 mg/kg, ip after 0.5 hrs by rotarod test. Particulars: in vivo. The format is toxicity, organism-based. A digest of the protocol: (§4)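 Male albino CF-1 mice dosed ip with compound suspended in 0.5% methylcellulose, then placed on a 1-inch knurled plastic rod turning at 6 rpm. A fall three times within 1 min counted as neurotoxicity. Observations were made at 0.5 h and 4 h after dosing. Result given as animals showing toxicity per animals tested, with the kind of toxicity recorded.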

The subject of data set [11] is Mus musculus. In words: Anticonvulsant activity in CF1 albino mouse assessed as protection against maximal electroshock-induced seizure at 100 mg/kg, ip after 4 hrs. Format: functional, organism-based. The procedure, abridged: as §1
The subject of a further data set is Liver microsome. The experiment in a line: Drug metabolism in human liver microsomes after 2 hrs by UPLC-MS/MS analysis. Format: ADME. The procedure, abridged: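 Pooled adult male and female human liver microsomes 1 mg/mL in 0.1 M Tris–HCl pH 7.4 with NADPH regeneration system; started after 5 min preincubation at 37 °C, incubated 2 h at 37 °C, stopped with cold methanol, centrifuged, supernatant analysed by UPLC with ESI tandem quadrupole MS.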

The test system of data set [12] is Mus musculus. In words: Neurotoxicity in CF1 albino mouse at 30 mg/kg, ip after 0.5 hrs by rotarod test. The note with it: in vivo. The format is toxicity, organism-based. A digest of the protocol: as §2
The subject of data set [13] is Mus musculus. In words: Anticonvulsant activity in CF1 albino mouse assessed as protection against subcutaneous pentetrazole-induced seizure at 30 mg/kg, ip after 0.5 hrs. Format: functional, organism-based. A digest of the protocol: (§5)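 Male CF-1 mice, ip in 0.5% methylcellulose; pentetrazole at CD97 (85 mg/kg) injected subcutaneously in a loose fold of neck skin. Observed 30 min; absence of even a threshold seizure (single clonic spasm lasting at least 5 s) counted as protection. Scored protected/tested, or ED50.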

Data set [14] concerns the target T1, Histamine H3 receptor. The experiment in a line: Displacement of [3H]-Nalpha-methylhistamine from human recombinant histamine H3 receptor expressed in HEK293 cells after 90 mins. The format is cell-based.
Data set [15] has as its system Mus musculus. In words: Neurotoxicity in CF1 albino mouse assessed as unable to grasp rotarod and death at 100 mg/kg, ip after 0.5 hrs by rotarod test. The format is toxicity, organism-based. Particulars: in vivo. The procedure, abridged: as §4
Data set [16] deals with Mus musculus. In words: Anticonvulsant activity in CF1 albino mouse assessed as protection against subcutaneous pentetrazole-induced seizure at 30 mg/kg, ip after 4 hrs. Format: functional, organism-based. The procedure, abridged:
as §5

The subject of another data set is HEK293. The experiment in a line: Antiproliferative activity against human HEK293 cells assessed as cell viability after 48 hrs by formazan EZ4U dye based assay. The note with it: HEK293, 48 h. The procedure, abridged:
as §3

Data set [17] relates to Mus musculus. In words: Anticonvulsant activity in CF1 albino mouse assessed as protection against maximal electroshock-induced seizure at 30 mg/kg, ip after 0.5 hrs. Format: functional, organism-based. A digest of the protocol:
as §1

Data set [18] deals with Mus musculus. The experiment in a line: Neurotoxicity in CF1 albino mouse at 10 mg/kg, ip after 0.5 hrs by rotarod test. Format: toxicity, organism-based. Particulars: in vivo. The procedure, abridged:
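Rotarod neurotoxicity in male CF-1 mice dosed ip as 0.5% methylcellulose suspension: mouse placed on 1 inch knurled rod rotating at 6 rpm; toxicity when the animal falls off three times within 1 min, with other signs noted. Scored as toxic/tested at 0.5 h and 4 h.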

Data set [19] concerns Mus musculus. The experiment in a line: Neurotoxicity in CF1 albino mouse at 300 mg/kg, ip after 4 hrs by rotarod test. The note with it: in vivo. Format: toxicity, organism-based. The procedure, abridged: as §2

T1 sequence (Q9Y5N1 whole entry): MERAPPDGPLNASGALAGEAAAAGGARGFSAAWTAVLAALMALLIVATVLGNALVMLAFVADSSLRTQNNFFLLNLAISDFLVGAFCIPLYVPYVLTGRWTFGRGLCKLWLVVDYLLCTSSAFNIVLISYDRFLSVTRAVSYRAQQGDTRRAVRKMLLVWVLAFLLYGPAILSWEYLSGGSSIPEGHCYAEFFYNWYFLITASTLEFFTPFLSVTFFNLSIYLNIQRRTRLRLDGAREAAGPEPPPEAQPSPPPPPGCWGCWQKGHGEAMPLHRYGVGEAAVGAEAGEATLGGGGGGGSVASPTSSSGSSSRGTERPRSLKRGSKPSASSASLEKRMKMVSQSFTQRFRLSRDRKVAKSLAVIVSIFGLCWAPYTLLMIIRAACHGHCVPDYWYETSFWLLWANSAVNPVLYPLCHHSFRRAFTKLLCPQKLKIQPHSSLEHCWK
Sequence of Cytochrome P450 3A4 (P08684 whole entry): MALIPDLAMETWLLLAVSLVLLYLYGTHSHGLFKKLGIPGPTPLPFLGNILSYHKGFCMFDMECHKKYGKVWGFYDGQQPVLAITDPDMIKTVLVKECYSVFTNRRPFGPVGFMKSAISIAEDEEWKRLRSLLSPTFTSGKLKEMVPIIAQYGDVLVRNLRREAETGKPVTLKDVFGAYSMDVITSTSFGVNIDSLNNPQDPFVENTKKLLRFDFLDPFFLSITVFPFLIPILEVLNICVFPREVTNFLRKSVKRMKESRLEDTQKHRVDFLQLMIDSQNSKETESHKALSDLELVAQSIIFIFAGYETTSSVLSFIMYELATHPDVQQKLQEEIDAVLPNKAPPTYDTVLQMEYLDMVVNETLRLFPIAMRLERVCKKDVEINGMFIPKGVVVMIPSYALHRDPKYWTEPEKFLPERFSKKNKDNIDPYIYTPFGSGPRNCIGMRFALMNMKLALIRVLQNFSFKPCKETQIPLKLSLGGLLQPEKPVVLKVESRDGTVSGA

For the compound `Clc1ccc(OCCCCCCCN2CCCCC2)cc1.O=C(O)C(=O)O`, the result in the data set on Mus musculus [1], in the data set with Mus musculus [11] and in the data set with Mus musculus [17] was Active. For the same compound, the Activity entry is reported as “Non-toxic” in the data set with Mus musculus [2]; 25% with Rattus norvegicus; “Non-toxic” in the data set with Mus musculus [8]; “Non-toxic” with Mus musculus [9]; “Toxic” in the data set with Mus musculus [10]; “Non-toxic” in the data set on Mus musculus [12]. The Activity entry in the data set on Mus musculus [15] is “Toxic”; in the data set with Mus musculus [18], “Non-toxic”; with Mus musculus [19], “Non-toxic”. Moreover, the IC50 in data set [3] came out at 15.5 µM; in the data set on HEK293 it was 33.6 µM. Moreover, the result in the data set on Mus musculus [4], in the data set with Mus musculus [5], with Mus musculus [7], with Mus musculus [13] and with Mus musculus [16] was inactive. Also, the EC50 on Histamine H3 receptor [6] was found to be 0.075 µM. In addition, the “inhibition (INH)” value against Cytochrome P450 3A4 is given as “Not Active”. In addition, the Drug metabolism result with Liver microsome is given as “metabolite_detected”. Also, the Ki on Histamine H3 receptor [14] came to 0.128 µM.
